The nature of data set [1]: Activity at cytochrome P450 in PCN-induced rat liver microsomes treated with (R)-warfarin at 0.15 mmol measured under basic conditions by LC-UV analysis in presence of cumene hydroperoxide. The class given is ADME. In outline: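 PCN-induced rat liver microsomes (PCN 100 mg/kg/day ip in corn oil for 3 days; killed 24 h after last dose): 200 mL of microsomes at 2.0 mg protein/mL in TES-MgCl2 buffer pH 7.4, with (R)-warfarin sodium 1.5 × 10^-4 mol. Shaken 5 min at 37 °C, then started with cumene hydroperoxide 1.6 × 10^-4 mol, re-added at 10 min, stopped at 30 min on ice. Product collected by preparative C18 LC.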

Data set [2] can be described thus: Activity at cytochrome P450 in phenobarbital-induced rat liver microsomes treated with (S)-warfarin at 3 umol measured under basic conditions by LC-UV analysis in presence of NADPH. The class given is ADME. The essentials: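 Phenobarbital induction: 100 mg/kg/day ip in saline for 3 days, microsomes isolated 24 h after the last dose. Incubation in 4.0 mL 0.01 M TES-0.002 M MgCl2, pH 7.4, with warfarin sodium 1.0 mg (3.0 × 10^-6 mol), NADP 1.25 μmol, glucose 6-phosphate 62.1 μmol and 8.0 mg microsomal protein. Preincubated 1.0 min at 37 °C, started with G6P dehydrogenase 5.0 units, stopped after 10 min by filtration. Metabolites quantified by LC against external standards.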
Background: Microsomes from liver hold many membrane-bound enzymes, among them those of drug oxidation.

Data set [3] in a line: Activity at cytochrome P450 in rat liver microsomes treated with (S)-warfarin at 3 umol measured under basic conditions by LC-UV analysis in presence of NADPH. The data set is classed as ADME. The essentials: (§1)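 Male Wistar rat hepatic microsomes, 8.0 mg protein in 4.0 mL 0.01 M TES-0.002 M MgCl2, pH 7.4. Enantiopure warfarin sodium 1.0 mg (3.0 × 10^-6 mol) with an NADPH-generating system (NADP 1.25 μmol, glucose 6-phosphate 62.1 μmol). Preincubated 1.0 min at 37 °C, started with G6P dehydrogenase 5.0 units, stopped after 10 min by filtration. Metabolites separated and quantified by LC against external standards.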

A short description of data set [4]: Drug metabolism in rat liver microsomes assessed as cytochrome P450-mediated 4'-hydroxywarfarin metabolite formation measured for 10 mins by LC-UV analysis. The class given is ADME. In outline: (§2)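 Time course with (S)-warfarin in uninduced rat liver microsomes (cytochrome P-450 1.0 nmol/mg protein; protein 2 mg/mL) at 37 °C and pH 7.4. NADPH-supported TES–MgCl2 incubation, with products quantified by LC. Single determination from a pool of five rats.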

Data set [5] can be described thus: Drug metabolism in rat liver microsomes assessed as cytochrome P450-mediated 6-hydroxywarfarin metabolite formation measured after 10 mins by LC-UV analysis. The class given is ADME. The essentials:
as §2

Data set [6] can be described thus: Drug metabolism in rat liver microsomes assessed as cytochrome P450-mediated 4'-hydroxywarfarin metabolite formation by LC-UV analysis in presence of carbon monoxide-oxygen mixture at ratio of 80:20. The data set is classed as ADME. In outline: (§3)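 Same NADPH-supported microsomal incubation (warfarin 3.0 × 10^-6 mol, 8.0 mg protein, 4.0 mL TES–MgCl2, pH 7.4). Flasks were sealed with a septum and equilibrated under the stated gas atmosphere for 15 min on ice, then incubated at 37 °C. Products quantified by LC.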

Data set [7] is described as follows: Drug metabolism in rat liver microsomes assessed as cytochrome P450-mediated 4-hydroxy-3-(3-oxo-1-phenyl-1-butenyl)-2H-1-benzopyran-2-one metabolite formation measured after 10 mins by LC-UV analysis. The class given is ADME. In outline:
as §2

Data set [8] in a line: Drug metabolism in rat liver microsomes assessed as cytochrome P450-mediated 4-hydroxy-3-(3-oxo-1-phenyl-1-butenyl)-2H-1-benzopyran-2-one metabolite formation measured for 10 mins by LC-UV analysis. The class given is ADME. In outline:
as §2

Data set [9] is described as follows: Drug metabolism in rat liver microsomes assessed as cytochrome P450-mediated 7-hydroxywarfarin metabolite formation measured after 10 mins by LC-UV analysis. The class given is ADME. The essentials:
as §2

The nature of data set [10]: Drug metabolism in rat liver microsomes assessed as cytochrome P450-mediated 7-hydroxywarfarin metabolite formation by LC-UV analysis in presence of carbon monoxide-oxygen mixture at ratio of 80:20. The data set is classed as ADME. In outline:
as §3

The nature of data set [11]: Drug metabolism in rat liver microsomes assessed as cytochrome P450-mediated 6-hydroxywarfarin metabolite formation by LC-UV analysis in presence of carbon monoxide-oxygen mixture at ratio of 80:20. The class given is ADME. In outline:
as §3

Data set [12] is described as follows: Drug metabolism in rat liver microsomes assessed as cytochrome P450-mediated 4'-hydroxywarfarin metabolite formation measured after 10 mins by LC-UV analysis. The class given is ADME. The essentials: as §2
Data set [13] in a line: Drug metabolism in PCN-induced rat liver microsomes assessed as cytochrome P450-mediated 4-hydroxy-3-(3-oxo-1-phenyl-1-butenyl)-2H-1-benzopyran-2-one metabolite formation at 0.15 mmol measured per nmol of CYP450 by LC-UV analysis.
Data set [14] in a line: Drug metabolism in rat liver microsomes assessed as cytochrome P450-mediated 4-hydroxy-3-(3-oxo-1-phenyl-1-butenyl)-2H-1-benzopyran-2-one metabolite formation at 3 umol measured under acidic conditions by LC-UV analysis in presence of NADPH. The class given is ADME. The essentials:
(§4)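 Male Wistar rat liver microsomes, uninduced or phenobarbital-induced (100 mg/kg/day ip in saline for 3 days, harvested 24 h after the last dose). Per 4.0 mL of 0.01 M TES–0.002 M MgCl2, pH 7.4: (R)- or (S)-warfarin sodium 3.0 × 10^-6 mol, NADP 1.25 µmol, glucose 6-phosphate 62.1 µmol, 8.0 mg protein. Preincubated 1.0 min at 37 °C, started with yeast G6P dehydrogenase (5.0 units), stopped by filtration after 10 min. Products quantified by LC against external standards.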

Data set [15] in a line: Drug metabolism in rat liver microsomes assessed as cytochrome P450-mediated 4-hydroxy-3-(3-oxo-1-phenyl-1-butenyl)-2H-1-benzopyran-2-one metabolite formation by LC-UV analysis in presence of carbon monoxide-oxygen mixture at ratio of 80:20. The class given is ADME. The essentials:
as §3

Data set [16] in a line: Drug metabolism in phenobarbital-induced rat liver microsomes assessed as cytochrome P450-mediated 4-hydroxy-3-(3-oxo-1-phenyl-1-butenyl)-2H-1-benzopyran-2-one metabolite formation at 3 umol measured under acidic conditions by LC-UV analysis in presence of NADPH. The class given is ADME. In outline:
as §4

Data set [17] can be described thus: Drug metabolism in rat liver microsomes assessed as cytochrome P450-mediated 7-hydroxywarfarin metabolite formation measured for 10 mins by LC-UV analysis. The data set is classed as ADME. The essentials:
as §2

Data set [18] can be described thus: Drug metabolism in rat liver microsomes assessed as cytochrome P450-mediated 4-hydroxy-3-(3-oxo-1-phenyl-1-butenyl)-2H-1-benzopyran-2-one metabolite formation by LC-UV analysis in presence of nitrogen. The data set is classed as ADME. The essentials: as §3
A short description of data set [19]: Drug metabolism in phenobarbital-induced rat liver microsomes assessed as cytochrome P450-mediated 4-oxo-3-(3-oxo-1-phenylbut-1-enyl)-4H-chromen-2-olate metabolite formation at 3 umol measured under basic conditions by LC-UV analysis in presence of NADPH. The data set is classed as ADME. The essentials: as §4
A short description of data set [20]: Drug metabolism in rat liver microsomes assessed as cytochrome P450-mediated 4-oxo-3-(3-oxo-1-phenylbut-1-enyl)-4H-chromen-2-olate metabolite formation at 3 umol measured under basic conditions by LC-UV analysis in presence of NADPH. The class given is ADME. In outline:
as §4

A short description of data set [21]: Drug metabolism in rat liver microsomes assessed as cytochrome P450-mediated 6-hydroxywarfarin metabolite formation measured for 10 mins by LC-UV analysis. The class given is ADME. In outline: as §2
Data set [22] is described as follows: Drug metabolism in PCN-induced rat liver microsomes assessed as cytochrome P450-mediated 4-hydroxy-3-(3-oxo-1-phenyl-1-butenyl)-2H-1-benzopyran-2-one metabolite formation at 0.15 mmol measured per nmol of CYP450 under acidic conditions by LC-UV analysis in presence of cumene hydroperoxide. The data set is classed as ADME. In outline:
(§5)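 Liver microsomes from PCN-induced rats (100 mg/kg/day ip in corn oil for 3 days), 200 mL at 2.0 mg protein/mL in TES–MgCl2, pH 7.4, with (R)-warfarin sodium 1.5 × 10^-4 mol. Preincubated 5 min at 37 °C with shaking, started with cumene hydroperoxide 1.6 × 10^-4 mol, given a second equal addition at 10 min, stopped at 30 min on ice. Product isolated by preparative C18 LC.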

The nature of data set [23]: Drug metabolism in phenobarbital-induced rat liver microsomes assessed as cytochrome P450-mediated 4-hydroxy-3-(3-oxo-1-phenyl-1-butenyl)-2H-1-benzopyran-2-one metabolite formation at 3 umol measured per nmol of CYP450 under acidic conditions by LC-UV analysis in presence of cumene hydroperoxide. The data set is classed as ADME. The essentials: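 Phenobarbital-induced rat liver microsomes (100 mg/kg/day ip for 3 days) with 8.0 mg protein and warfarin sodium 3.0 × 10^-6 mol in 4.0 mL TES–MgCl2 buffer, pH 7.4, at 37 °C. No NADPH generating system; started with cumene hydroperoxide 3.3 × 10^-5 mol and stopped after 5 min. Products quantified by LC against external standards.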

A short description of data set [24]: Drug metabolism in PCN-induced rat liver microsomes assessed as cytochrome P450-mediated 4-oxo-3-(3-oxo-1-phenylbut-1-enyl)-4H-chromen-2-olate metabolite formation at 0.15 mmol measured under basic conditions by LC-UV analysis in presence of cumene hydroperoxide. The data set is classed as ADME. The essentials:
as §5

Data set [25] is described as follows: Activity at cytochrome P450 in rat liver microsomes treated with (S)-warfarin measured after 10 mins by LC-UV analysis. The data set is classed as ADME. In outline: as §1
A short description of data set [26]: Activity at cytochrome P450 in rat liver microsomes treated with (S)-warfarin measured for 10 mins by LC-UV analysis. The class given is ADME. In outline: as §1
Data set [27] can be described thus: Activity at cytochrome P450 in rat liver microsomes treated with (R)-warfarin measured after 10 mins by LC-UV analysis. The data set is classed as ADME. In outline:
as §1

The nature of data set [28]: Activity at cytochrome P450 in rat liver microsomes treated with (R)-warfarin measured for 10 mins by LC-UV analysis. The data set is classed as ADME. In outline: as §1

For `CC(=O)/C=C(\c1ccccc1)c1c(O)oc2ccccc2c1=O`, the Drug metabolism entry in [1], in [2] and in data set [3] was “metabolite_detected” each time.
Consider `CC(=O)C[C@@H](c1ccccc1)c1c(O)c2ccccc2oc1=O`, for which the Drug metabolism entry in data set [4] is on record as “metabolite_detected”; in data set [5] it was “metabolite_detected”; in data set [6], “metabolite_detected”; in [7], “metabolite_notdetected”; in [8], “metabolite_detected”; in data set [9] it was “metabolite_detected”. Moreover, the Drug metabolism result in [10] was “metabolite_detected”; in [11] it was “metabolite_detected”; in data set [12], “metabolite_detected”; in data set [13] it was 0.19 nmol/min; in data set [14], “metabolite_detected”; in [15], “metabolite_detected”. The Drug metabolism result was “metabolite_detected” in data set [16]; “metabolite_detected” in data set [17]; “metabolite_notdetected” in data set [18]; “metabolite_detected” in data set [19]; “metabolite_detected” in [20]; “metabolite_detected” in data set [21].
For the compound `CC(=O)C[C@H](c1ccccc1)c1c(O)c2ccccc2oc1=O`, the Drug metabolism result is “metabolite_detected” in data set [4]; “metabolite_detected” in data set [5]; 0.423 nmol/min in [22]; “metabolite_notdetected” in data set [7]; 0.15 nmol/min in data set [23]; “metabolite_detected” in data set [8]. Also, the Drug metabolism result in data set [9], in data set [12], in [24], in data set [17] and in data set [21] was “metabolite_detected” each time.
Regarding `CC(=O)CC(c1ccc(O)cc1)c1c(O)oc2ccccc2c1=O` (stereo unspecified), the Drug metabolism result in data set [25], in [26], in data set [27] and in data set [28] was “metabolite_detected” in each case.

Source of the values: ChEMBL document CHEMBL3244411, “A new warfarin metabolite: structure and function” (J Med Chem, 1978).
